# According to PMC9026613 (Current Therapeutic Research, Clinical and Experimental, 2022):
# Where two headings read alike, the source gives them in different places.
# Assays:
# [1] = Pharmacokinetics of dasiglucagon in plasma after IV or SC dosing, Phase I trial; assay type: in vivo, human
# Outline: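 Single IV doses of 0.03, 0.1, 0.3, 0.6 or 1.5 mg from a 4 mg/mL solution diluted with vehicle, after a fast of ≥8 h. One cohort got 0.6 mg SC into the abdomen by prefilled syringe. Plasma sampled over 4 h (IV) or 5 h (SC). Dose proportionality by log–log power-model regression (90% CI of slope). Absolute bioavailability from a linear model of AUC, SC versus IV 0.6 mg.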
# plasma glucose [2] = assay: Plasma glucose response; assay type: in vivo, human
# healthy volunteers [3] = assay type: in vivo, human
# healthy volunteers [4] = assay: Cardiac repolarization: by-time point analysis of QTcF; assay type: in vivo, human; settings: least squares mean
# Outline: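 Single IV dose of test compound or placebo. Continuous Holter 12-lead ECG with supine rest ≥15 min. Extractions at 45, 30 and 15 min predose and at 5–240 min and 24 h postdose, up to 10 nonoverlapping 10-s replicates per point. Lead II was primary. QTcF=QT/RR^1/3. Analysed in a linear mixed-effects model on ΔQTcF (fixed: time, treatment, interaction; baseline covariate), placebo pooled.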
# healthy volunteers [5] = assay: Concentration-QTc analysis, linear mixed-effects model; assay type: in vivo, human; settings: not significant at the 0.1 level
# healthy volunteers [6] = assay: Concentration-QTc analysis, Emax model; assay type: in vivo, human; settings: for ΔΔQTcF estimate at geometric mean Cmax: Emax model prediction, mean (90% CI)
# Outline: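 Placebo-adjusted ΔQTcF for each subject and time point = individual ΔQTcF minus the estimated time effect at that point. ΔΔQTcF predicted at the geometric mean peak concentration per dose.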
# healthy volunteers [7] = assay type: in vivo, human; remark: listed apart in the source
# Outline: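 Single IV (0.03–1.5 mg) or SC (0.6 mg) dose, or IV placebo. Safety was monitored throughout the study by AE recording, vital signs, clinical laboratory tests, physical examination, 12-lead ECG and injection-site reaction checks. TEAEs were tallied per participant by treatment.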
# healthy volunteers [8] = assay: Antidasiglucagon antibody assessment; set-up: species or system human; settings: in vivo
# [9] = 0.6 mg single subcutaneous dose, other clinical trials; ref not given; cited from earlier work
# [10] = tested on: 8 different human cardiac ion channels (including human ether-a-go-go related gene [hERG]); settings: 8 channels including hERG; nonclinical studies, ref not given; cited from earlier work
# dogs = settings: cardiovascular telemetry; nonclinical studies, ref not given; cited from earlier work
# [11] = cited from earlier work
# plasma glucose [12] = settings: following insulin-induced hypoglycemia; cited from earlier work
compound,measurement,setting,value
CC(C)C[C@H](NC(=O)[C@H](Cc1c[nH]c2ccccc12)NC(=O)[C@H](CCCCN)NC(=O)[C@@H](NC(=O)[C@H](Cc1ccccc1)NC(=O)[C@H](CCC(=O)O)NC(=O)[C@H](CCC(=O)O)NC(=O)[C@H](C)NC(=O)[C@H](CCCNC(=N)N)NC(=O)[C@H](C)NC(=O)C(C)(C)NC(=O)[C@H](CC(=O)O)NC(=O)[C@H](CC(C)C)NC(=O)[C@H](Cc1ccc(O)cc1)NC(=O)[C@H](CCCCN)NC(=O)[C@H](CO)NC(=O)[C@H](Cc1ccc(O)cc1)NC(=O)[C@H](CC(=O)O)NC(=O)[C@H](CO)NC(=O)[C@@H](NC(=O)[C@H](Cc1ccccc1)NC(=O)[C@@H](NC(=O)CNC(=O)[C@H](CCC(N)=O)NC(=O)[C@H](CO)NC(=O)[C@@H](N)Cc1c[nH]cn1)[C@@H](C)O)[C@@H](C)O)C(C)C)C(=O)N[C@@H](CCC(=O)O)C(=O)N[C@@H](CO)C(=O)N[C@H](C(=O)O)[C@@H](C)O [dasiglucagon],dose proportionality of AUC and Cmax,"[1]; IV dose cohorts 0.03 to 1.5 mg, power model",dose-proportional
same,half-life,"[1]; human, plasma, iv",~18 min
same,Cmax,"[1]; human, plasma, iv, 0.03 mg",0.568 nM
same,Cmax,"[1]; human, plasma, iv, 0.1 mg",2.39 nM
same,Cmax,"[1]; human, plasma, iv, 0.3 mg",6.46 nM
same,AUC(0-inf),"[1]; human, plasma, iv, 0.6 mg",4.63 nM·h
same,Cmax,"[1]; human, plasma, iv, 0.6 mg",10.2 nM
same,Cmax,"[1]; human, plasma, iv, 1.5 mg",57.9 nM
same,AUC(0-inf),"[1]; human, plasma, sc, 0.6 mg",2.36 nM·h
same,AUC(0-t),"[1]; human, plasma, sc, 0.6 mg",2.36 nM·h
same,Cmax,"[1]; human, plasma, sc, 0.6 mg",1.53 nM
same,bioavailability,"[1]; human, plasma, sc, 0.6 mg",~51%
same,half-life,"[1]; human, plasma, sc, 0.6 mg",~30 min
same,"Median time to Cmax, glucose",plasma glucose [2]; IV 0.03 mg,17.5 min
same,"mean maximum glucose concentration (Cmax, glucose)","plasma glucose [2]; IV 0.03 mg, healthy volunteers",135 mg/dL
same,"Median time to Cmax, glucose",plasma glucose [2]; IV 1.5 mg,42.5 min
same,"mean maximum glucose concentration (Cmax, glucose)","plasma glucose [2]; IV 1.5 mg, healthy volunteers",160 mg/dL
same,plasma glucose level after subcutaneous dosing,"plasma glucose [2]; SC 0.6 mg, healthy volunteers",172 mg/dL
same,Mean ΔΔHR,"healthy volunteers [3]; IV 0.03 mg, 5 minutes postdose (lowest value)",–7.0 bpm
same,Mean ΔΔHR,"healthy volunteers [3]; IV 0.6 mg, 24 hours postdose (highest value)",7.5 bpm
same,effect on PR interval,healthy volunteers [3]; IV 0.03 to 1.5 mg,did not have a clinically relevant effect
same,effect on QRS duration,healthy volunteers [3]; IV 0.03 to 1.5 mg,did not have a clinically relevant effect
same,mean placebo-corrected change from baseline in heart rate (ΔΔHR),healthy volunteers [3]; all studied IV doses 0.03 to 1.5 mg,< 10 bpm
same,Mean ΔΔQTcF,"healthy volunteers [4]; IV 0.03 mg, 40 minutes postdose",-3.4 ms
same,Mean ΔΔQTcF,"healthy volunteers [4]; IV 0.1 mg, 180 minutes postdose",12.3 ms
same,treatment effect-specific intercept,healthy volunteers [5],0.8 ms
same,Emax (maximum estimated effect on ΔΔQTcF),"healthy volunteers [6]; Emax model, all IV data, P = 0.0137",3.6 ms
same,treatment effect–specific intercept,"healthy volunteers [6]; Emax model, not significant at the 0.1 level",-0.44 ms
same,ΔΔQTcF estimate at geometric mean Cmax,"healthy volunteers [6]; IV 0.03 mg, n = 36 overall",1.61 ms
same,ΔΔQTcF estimate at geometric mean Cmax,healthy volunteers [6]; IV 0.1 mg,2.61 ms
same,ΔΔQTcF estimate at geometric mean Cmax,healthy volunteers [6]; IV 0.3 mg,2.93 ms
same,ΔΔQTcF estimate at geometric mean Cmax,healthy volunteers [6]; IV 0.6 mg,3.01 ms
same,ΔΔQTcF estimate at geometric mean Cmax,healthy volunteers [6]; IV 1.5 mg,3.13 ms
same,EC50,"healthy volunteers [6]; read-out: amount that produces half the effect of Emax, Emax model, plasma concentration, not significant at the 0.1 level",426 pM
same,participants who experienced nausea,healthy volunteers [7]; 0.6 mg SC cohort,4 out of 6
same,participants who vomited,healthy volunteers [7]; 0.6 mg SC cohort,3 out of 6
same,dizziness,healthy volunteers [7]; SC and IV dasiglucagon cohorts,2 participants
same,extravasation,healthy volunteers [7]; SC and IV dasiglucagon cohorts,2 participants
same,headache,healthy volunteers [7]; SC and IV dasiglucagon cohorts,2 participants
same,nausea,healthy volunteers [7]; SC and IV dasiglucagon cohorts,9 participants
same,vomiting,healthy volunteers [7]; SC and IV dasiglucagon cohorts,4 participants
same,ECG-related TEAEs or TEAEs in the system organ class cardiac disorders,healthy volunteers [7]; all cohorts,no ECG-related TEAEs
same,participants reporting treatment-emergent AEs (TEAEs),"healthy volunteers [7]; all dasiglucagon cohorts, 14 out of 42",33.3%
same,effect on vital signs or safety laboratory parameters,healthy volunteers [7]; in vivo,No effect
same,injection site reactions,"healthy volunteers [7]; spontaneous pain (0.1 mg IV), hematoma (0.6 mg SC), both mild",Two injection site reactions
same,cross-reactivity of antibodies to endogenous glucagon,healthy volunteers [8],no cross-reactivity
same,maximum concentrations observed in any clinical trial,[9],5000 to 6000 pmol/L
same,effect on human cardiac ion channels in vitro,[10],no effect
same,potential for QTc prolongation in dogs,dogs,no potential for QTc prolongation
same,stability in aqueous solutions,[11],stable in aqueous solutions
same,Median time to plasma glucose recovery vs reconstituted lyophilized glucagon,plasma glucose [12],comparable
